Assays:
[1] = Antiproliferative activity against BAEC; format: functional, cell-based; conditions: Bos taurus
[2] = test system: HUVEC; assay: Antiproliferative activity against HUVEC after 72 hrs by MTT assay; format: cell-based; conditions: Homo sapiens
Outline: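 HUVEC (passage 3-5) grown in endothelial growth medium at 37 C; 2000 cells/well seeded in triplicate. After attachment, fresh medium with compound for 72 h. MTT 0.25 mg/mL added for 2 h at 37 C, formazan dissolved in isopropanol, absorbance read at 570 nm. Value is concentration giving 50% growth inhibition.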

[3] = molecular target: Methionine aminopeptidase 2 (Homo sapiens) (UniProt P50579); assay: Inhibition of MetAP2 assessed as remaining enzyme activity at 200 nM after 8 hrs relative to untreated control
Methionine aminopeptidase 2 (Homo sapiens), sequence (P50579 2-478 limits assumed): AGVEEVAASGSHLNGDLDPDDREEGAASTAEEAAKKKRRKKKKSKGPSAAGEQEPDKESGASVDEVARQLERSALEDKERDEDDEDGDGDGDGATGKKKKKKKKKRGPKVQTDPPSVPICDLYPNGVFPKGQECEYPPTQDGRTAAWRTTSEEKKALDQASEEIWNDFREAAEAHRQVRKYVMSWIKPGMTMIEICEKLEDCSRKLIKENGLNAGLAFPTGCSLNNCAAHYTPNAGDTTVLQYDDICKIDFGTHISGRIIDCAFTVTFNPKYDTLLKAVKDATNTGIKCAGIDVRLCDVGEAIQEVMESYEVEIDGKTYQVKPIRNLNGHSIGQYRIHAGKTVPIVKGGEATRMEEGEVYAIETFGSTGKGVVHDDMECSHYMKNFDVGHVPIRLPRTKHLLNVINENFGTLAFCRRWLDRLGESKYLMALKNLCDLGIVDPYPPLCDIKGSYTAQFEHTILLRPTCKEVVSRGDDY
Outline: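 MetAP2 at 20 nM final was incubated with compound at 200 nM final in 1% glycerol, 20 mM HEPES, 100 mM KCl, 0.1 mM CoSO4. Triplicate samples were taken at 1, 2, 4 and 8 h, and residual activity was read with Met-AMC substrate. Result is percent activity remaining at 8 h.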

[4] = test system: Rattus norvegicus; assay: CNS toxicity in rat assessed as incidence of seizures at 60 mg/kg, iv qd for 14 days; conditions: in vivo, 336 h
[5] = test system: Rattus norvegicus; assay: CNS toxicity in rat assessed as incidence of seizures at 6 mg/kg, iv qd for 14 days; conditions: in vivo, 336 h

Structure (SMILES) | IC50 [1] | IC50 [2] | Activity [3] | Activity [4] | Activity [5]
COC(=O)[C@H](NC(=O)O[C@@H]1CC[C@]2(CO2)C([C@@]2(C)O[C@@H]2CC=C(C)C)[C@@H]1OC)c1ccccc1 (single isomer, unassigned) | 35 pM | 36 pM | – | – | –
CO[C@H]1[C@@H]([C@@]2(C)O[C@@H]2CC=C(C)C)[C@]2(CC[C@H]1OC(=O)N[C@@H](C(N)=O)C(C)C)CO2 | 46 pM | 95 pM | 2.8% | Non-toxic | Non-toxic
CO[C@H]1C([C@@]2(C)O[C@@H]2CC=C(C)C)[C@]2(CC[C@H]1OC(=O)NC1(C(N)=O)CCCC1)CO2 (single isomer, unassigned) | – | 700 pM | 13% | – | –
CO[C@H]1C([C@@]2(C)O[C@@H]2CC=C(C)C)[C@]2(CC[C@H]1OC(=O)NCCC[N+](C)(C)C)CO2 (single isomer, unassigned) | – | > 100000 pM | 5.4% | – | –
CO[C@H]1C([C@@]2(C)O[C@@H]2CC=C(C)C)[C@]2(CC[C@H]1OC(=O)N[C@@H](C(=O)Nc1cccc(C(=O)O)c1)C(C)C)CO2 (single isomer, unassigned) | – | 15000 pM | 4.3% | – | –
CO[C@H]1C([C@@]2(C)O[C@@H]2CC=C(C)C)[C@]2(CC[C@H]1OC(=O)N1CCC(C(=O)O)CC1)CO2 (single isomer, unassigned) | – | 1300 pM | 8.3% | – | –
CO[C@H]1C([C@@]2(C)O[C@@H]2CC=C(C)C)[C@]2(CC[C@H]1OC(=O)NN1CCOCC1)CO2 (single isomer, unassigned) | – | 700 pM | 5.7% | – | –
CO[C@H]1C([C@@]2(C)O[C@@H]2CC=C(C)C)[C@]2(CC[C@H]1OC(=O)NCCN1CCCC1)CO2 (single isomer, unassigned) | – | 100 pM | 3.5% | – | –
COC(=O)[C@H](NC(=O)O[C@@H]1CC[C@]2(CO2)C([C@@]2(C)O[C@@H]2CC=C(C)C)[C@@H]1OC)C(C)C (single isomer, unassigned) | 48 pM | 40 pM | – | – | –
CO[C@H]1[C@@H]([C@@]2(C)O[C@@H]2CC=C(C)C)[C@]2(CC[C@H]1OC(=O)N[C@@H](C(=O)NN1CCOCC1)C(C)C)CO2 | – | 1700 pM | 5.2% | – | –
CO[C@H]1[C@@H]([C@@]2(C)O[C@@H]2CC=C(C)C)[C@]2(CC[C@H]1OC(=O)NC(=O)CCl)CO2 | – | 250 pM | 4% | – | –
CO[C@H]1C([C@@]2(C)O[C@@H]2CC=C(C)C)[C@]2(CC[C@H]1OC(=O)NCc1ccc(C(=O)O)cc1)CO2 (single isomer, unassigned) | – | 700 pM | 3.5% | – | –
CO[C@H]1[C@@H]([C@@]2(C)O[C@@H]2CC=C(C)C)[C@]2(CC[C@H]1OC(=O)N[C@@H](C(=O)NCCC1CCCN1C)C(C)C)CO2 (stereo partly specified) | – | 600 pM | 4.5% | – | –
CO[C@H]1C([C@@]2(C)O[C@@H]2CC=C(C)C)[C@]2(CC[C@H]1OC(=O)NCCC1CCC[N+]1(C)C)CO2 (single isomer, unassigned) | – | > 100000 pM | 6.3% | – | –
COC(=O)[C@@H](NC(=O)O[C@@H]1CC[C@]2(CO2)[C@H]([C@@]2(C)O[C@@H]2CC=C(C)C)[C@@H]1OC)C(C)C | 17 pM | 18 pM | – | – | –
CO[C@H]1C([C@@]2(C)O[C@@H]2CC=C(C)C)[C@]2(CC[C@H]1OC(=O)NC(C)(C)C)CO2 (single isomer, unassigned) | – | 1100 pM | – | – | –
COC(=O)[C@@H](CC(C)C)NC(=O)O[C@@H]1CC[C@]2(CO2)C([C@@]2(C)O[C@@H]2CC=C(C)C)[C@@H]1OC (single isomer, unassigned) | 118 pM | 38 pM | – | Toxic | Toxic
CO[C@H]1C([C@@]2(C)O[C@@H]2CC=C(C)C)[C@]2(CC[C@H]1OC(=O)NC(C)(C)C(N)=O)CO2 (single isomer, unassigned) | – | 1700 pM | 24% | – | –
CO[C@H]1[C@@H]([C@@]2(C)O[C@@H]2CC=C(C)C)[C@]2(CC[C@H]1OC(=O)N[C@@H](C(=O)NCCN1CCCC1)C(C)C)CO2 | – | 600 pM | 2.6% | – | –
CO[C@H]1C([C@@]2(C)O[C@@H]2CC=C(C)C)[C@]2(CC[C@H]1OC(=O)NC(C)C)CO2 (single isomer, unassigned) | – | 60 pM | 3% | – | –
CO[C@H]1C([C@@]2(C)O[C@@H]2CC=C(C)C)[C@]2(CC[C@H]1OC(=O)NCCC1CCCN1C)CO2 (single isomer, unassigned) | – | 200 pM | 5.4% | – | –
